Assay results reported in ChEMBL document CHEMBL1123928, “Inhibition of human sputum elastase by substituted 2-pyrones” (J Med Chem, 1987).
Values after ≈ are worked out from the molar mass of the structure shown.

Assays:
Neutrophil elastase = biological target: T1, Neutrophil elastase (Homo sapiens, UniProt P08246); test: (§1) Evaluated for inhibition of the human sputum elastase (HSE)
T1 sequence (P08246 whole entry): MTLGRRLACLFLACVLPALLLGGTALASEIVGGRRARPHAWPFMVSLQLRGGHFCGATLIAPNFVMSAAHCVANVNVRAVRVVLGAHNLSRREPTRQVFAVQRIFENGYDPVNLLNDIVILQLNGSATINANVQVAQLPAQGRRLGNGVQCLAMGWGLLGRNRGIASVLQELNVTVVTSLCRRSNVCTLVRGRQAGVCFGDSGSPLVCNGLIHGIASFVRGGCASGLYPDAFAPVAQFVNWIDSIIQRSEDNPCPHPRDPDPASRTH
Outline: (§2)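 HSE from sputum prepared in 50 mM NaOAc/0.45 M NaCl pH 5.5. Assay in 0.1 M HEPES, 0.5 M NaCl, 14.8% Me2SO, pH 7.5, 37 °C. Inhibitor at two or more concentrations (4–250 μM depending on compound). […] Ki from Hanes–Woolf plots with Dixon-type replots.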

alpha-chymotrypsin [1] = test: (§3) Solubility against bovine alpha-chymotrypsin; assay type: ADME, Bos taurus; conditions: cattle
Outline: (§4)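 Single-point screen run under the HSE assay conditions (0.1 M HEPES, 0.5 M NaCl, 14.8% Me2SO, pH 7.5, 37 °C). One inhibitor concentration near its solubility limit: 25, 10, 1000 or 200 μM depending on compound. One substrate concentration at 0.29 Km; porcine elastase Km 2600 μM. Each run at least twice; p-nitrophenol read at 400 nm.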

pancreatic elastase = pancreatic elastase (Sus scrofa, UniProt P00772+P08419); test: Solubility against porcine pancreatic elastase; assay type: ADME, protein assay; conditions: pig; outline: as §4
[2] = biological target: T2, trypsin (Serine protease 1) (Bos taurus, UniProt P00760); test: Solubility against bovine trypsin; assay type: ADME; conditions: cattle; outline: as §4
T2 sequence (P00760 whole entry): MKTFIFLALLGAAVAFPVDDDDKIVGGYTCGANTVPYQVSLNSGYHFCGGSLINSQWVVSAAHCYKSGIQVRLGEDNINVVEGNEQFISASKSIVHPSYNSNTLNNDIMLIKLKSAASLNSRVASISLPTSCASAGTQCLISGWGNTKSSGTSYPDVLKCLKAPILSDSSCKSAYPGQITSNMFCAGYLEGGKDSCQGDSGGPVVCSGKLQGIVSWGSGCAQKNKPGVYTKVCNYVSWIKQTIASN

[3] = Evaluated for uncompetitive inhibition of the human sputum elastase (HSE); outline: as §2
[4] = Evaluated for Non-competitive inhibition of the human sputum elastase (HSE); outline: as §2
[5] = as §1; assay type: functional; outline: as §2
alpha-chymotrypsin [6] = test: as §3; assay type: ADME, organism-based, Bos taurus; conditions: cattle; outline: as §4
[7] = Evaluated for inhibition of the human sputum elastase (HSE) at 1000 micro M; No activity

Ki (Neutrophil elastase) [µM]	inhibitor concentration tested (near solubility limit) (alpha-chymotrypsin [1]) [µM]	inhibitor concentration tested (near solubility limit) (pancreatic elastase) [µM]	solubility [2] [µM]	Ki [3] [µM]	Ki [4] [µM]	Ki [5] [µM]	solubility (alpha-chymotrypsin [6]) [µM]	Ki [7]	Compound
15	25	25	25 (≈ 8.41 µg/mL)						CCCCCCCC(=O)c1c(O)cc(CCCCCCC)oc1=O
	200	200	200 (≈ 50.5 µg/mL)	130					CCCCCCCCCc1cc(OC)cc(=O)o1
1100	200	200	200 (≈ 42.1 µg/mL)						CCCCCCCc1cc(O)cc(=O)o1
	200	200	200 (≈ 50.5 µg/mL)		400				CCCCCCCC(=O)c1c(O)cc(C)oc1=O
	200	200	200 (≈ 53.3 µg/mL)			83			CCCCCCCCCCCc1cc(O)cc(=O)o1
	200	200	200 (≈ 44.9 µg/mL)		2000				CCCCCC(=O)c1c(O)cc(C)oc1=O
400	200	200	200 (≈ 47.7 µg/mL)						CCCCCCCCCc1cc(O)cc(=O)o1
120	200	200	200 (≈ 48 µg/mL)						CCOC(=O)C(=O)/C=C1\C=C(OC)C=C(O)O1
1700	200	200	200 (≈ 36.4 µg/mL)						CCCCCc1cc(O)cc(=O)o1
		10	10 (≈ 4.49 µg/mL)				10 (≈ 4.49 µg/mL)		CCCCCCCCCCCC(=O)c1c(O)cc(CCCCCCCCCCC)oc1=O
4.6	25	25	25 (≈ 9.11 µg/mL)						CCCCCCCCC(=O)c1c(O)cc(CCCCCCCC)oc1=O
	200	200	200 (≈ 56.1 µg/mL)		250				CCCCCCCCCC(=O)c1c(O)cc(C)oc1=O
	200	200	200 (≈ 61.7 µg/mL)		54				CCCCCCCCCCCC(=O)c1c(O)cc(C)oc1=O
	25	25	25 (≈ 7.01 µg/mL)		67				CCCCCC(=O)c1c(O)cc(CCCCC)oc1=O
	200	200	200 (≈ 44.9 µg/mL)	140					CCCCCCCc1cc(OC)cc(=O)o1
7.9	25	25	25 (≈ 9.81 µg/mL)						CCCCCCCCCC(=O)c1c(O)cc(CCCCCCCCC)oc1=O
410	200	200	200 (≈ 56.5 µg/mL)						CCCCCOC(=O)C(=O)/C=C1\C=C(OC)C=C(O)O1
350	200	200	200 (≈ 53.7 µg/mL)						CCCCOC(=O)C(=O)/C=C1\C=C(OC)C=C(O)O1
	1000	1000	1000 (≈ 212 µg/mL)					No inhibitory activity	COC1=C/C(=C\C(=O)C(=O)O)OC(O)=C1
